Screening results: PubChem BioAssay, Broad Institute
IDH1 mut inh: IDH1 R132H (human) inhibition; O75874; IDH1 R132H reductase, diaphorase/resazurin fluorescence, 60 min; inhibition, % at 10 µM; 70,000 compounds, 0.18% hits; in the data active = inhibition above about 34%; inconclusive = no clear call, values can overlap the other calls; inactive = below about 11%;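 also: 0% = DMSO and 100% = no enzyme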
T cruzi growth-1: blocks T. cruzi growth in NIH3T3 culture. T. cruzi beta-gal in NIH3T3, GalScreen luminescence, 90 h. inhibition, % at 8.34 µM. 77,000 compounds, 5.9% hits;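 active = mean inhibition above about 93%, with at least 55% of replicates each passing it, limit read from the data, passing the limit was not always enough; inconclusive = only one of those two conditions holds; inactive = neither condition holds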
KDM4C inh: KDM4C (human) demethylase inhibition | Q9H3R0 | GST-KDM4C 2-372, H3K9me3 peptide, LANCE TR-FRET | inhibition, % at 12.5 µM | 96,000 compounds, 0.15% hits | AID 720574;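 active = mean replicate inhibition above about 25%, with at least 55% of replicates also reaching it, limit read from the data, passing the limit was not always enough; inconclusive = only one of those two conditions met; inactive = neither condition met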
Target sequence (Q9H3R0 2-372 limits assumed): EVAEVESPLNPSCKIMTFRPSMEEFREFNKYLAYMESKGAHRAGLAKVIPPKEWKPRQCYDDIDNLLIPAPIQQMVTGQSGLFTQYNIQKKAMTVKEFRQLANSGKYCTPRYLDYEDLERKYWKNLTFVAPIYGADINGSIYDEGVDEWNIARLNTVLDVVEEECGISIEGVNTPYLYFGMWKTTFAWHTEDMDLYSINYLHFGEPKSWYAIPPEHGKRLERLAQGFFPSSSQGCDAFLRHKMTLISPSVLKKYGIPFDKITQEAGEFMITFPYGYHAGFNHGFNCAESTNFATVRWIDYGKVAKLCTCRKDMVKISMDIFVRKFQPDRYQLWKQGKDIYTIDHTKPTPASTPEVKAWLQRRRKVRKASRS
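System: N-terminal GST-fused human GASC-1 (KDM4C) fragment, residues 2-372 / Amount: 10 nM GST-KDM4C in enzyme reaction / Also added: H3K9me3 peptide with Fe(II)/2OG / Times: 30 min demethylation and 1 h detection at room temperature / Signal: LANCE TR-FRET / Read-out basis: Fall in 671/618 emission ratio as inhibition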
T cruzi growth-2: inhibitors of T. cruzi proliferation; T. cruzi beta-gal in NIH3T3, GalScreen luminescence, 90 h; 5,600 compounds, 72% hits; shares compounds with T cruzi growth-1; inhibition, % at 8.35 µM;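 active = mean replicate inhibition above about 95% and at least 55% of replicates individually reaching it, limit read from the data; inconclusive = only one of the two criteria is met; inactive = neither criterion is met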
T cruzi growth-3: inhibitors of T. cruzi proliferation. 5,600 compounds, 21% hits. inhibition, % at 2.09 µM. shares compounds with T cruzi growth-1. AID 651740. T. cruzi beta-gal in NIH3T3, GalScreen luminescence, 90 h;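 active = mean inhibition above about 95%, with at least 55% of replicates also reaching it, limit read from the data; inconclusive = meets just one of the two conditions; inactive = meets neither condition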;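 also: plate controls were neutral control median for no effect and positive control median for full effect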
NIH3T3 tox: NIH/3T3 (mouse) viability loss; shares compounds with T cruzi growth-1; NIH/3T3 viability, CellTiter-Glo ATP luminescence, 90 h; cytotoxicity (signal decrease), % at 8.35 µM; 5,600 compounds, 14% hits; AID 651742;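 active = mean signal decrease across replicates above about 35% based on untreated-well scatter, with enough replicates individually passing, limit read from the data; inconclusive = no rule stated though some were filed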;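 also: 0% = median of neutral control wells and 100% = median of positive control wells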
NIH3T3 tox 2: NIH/3T3 (mouse) viability loss; shares compounds with T cruzi growth-1; NIH/3T3 viability, CellTiter-Glo ATP luminescence, 90 h; inhibition, % at 24.9 µM; 5,600 compounds, 56% hits;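 active = mean loss of cell viability signal at or above a set limit, and enough replicates individually reaching it; inconclusive = meets only the mean limit or only the replicate share; inactive = meets neither condition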;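 also: 0% = median of neutral control wells and 100% = median of positive control wells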
* = called active by the depositor; ? = inconclusive; · = no result shown. Many of the other results were omitted from the sample, so hits are more common in it than they were.

SMILES | IDH1 mut inh | T cruzi growth-1 | KDM4C inh | T cruzi growth-2 | T cruzi growth-3 | NIH3T3 tox | NIH3T3 tox 2
COc1ccc(S(=O)(=O)N(C)C[C@H]2OCCCC[C@@H](C)Oc3ccc(NS(=O)(=O)c4ccc(Cl)cc4)cc3C(=O)N([C@H](C)CO)C[C@@H]2C)cc1 | 3 | · | -3 | · | · | · | ·
C[C@H](CO)N1C[C@H](C)[C@@H](CN(C)Cc2ccc3c(c2)OCO3)OCCCC[C@H](C)Oc2ccc(NC(=O)c3ccncc3)cc2C1=O | 1 | 103* | 7 | 2 | 1 | -25 | -17
C[C@H](CO)N1C[C@H](C)[C@@H](CN(C)S(=O)(=O)c2cn(C)cn2)Oc2cc(C#Cc3cccc(F)c3)ccc2S1(=O)=O | -4 | 47 | -1 | · | · | · | ·
C[C@@H]1CN([C@H](C)CO)C(=O)c2cc(C#CCc3ccccc3)cnc2O[C@@H]1CN(C)C(=O)C1CCCCC1 | · | 35 | 0 | · | · | · | ·
C[C@H]1CN([C@@H](C)CO)C(=O)c2c(c3ccccc3n2C)-c2ccccc2CO[C@@H]1CN(C)C(=O)NC1CCCCC1 | · | -34 | -1 | · | · | · | ·
COc1ccc(NC(=O)Nc2ccc3c(c2)C(=O)N([C@H](C)CO)C[C@@H](C)[C@@H](CN(C)S(=O)(=O)c2ccc(OC)cc2)OCCCC[C@H](C)O3)cc1 | 2 | -60 | -1 | · | · | · | ·
C[C@H]1CN([C@@H](C)CO)S(=O)(=O)c2ccc(C3=CCCCC3)cc2O[C@@H]1CN(C)Cc1ccncc1 | 6 | 121* | 0 | 96* | 97* | 53* | 102*
COCC(=O)Nc1ccc2c(c1)C(=O)N(C)C[C@@H](OC)[C@@H](C)CN(Cc1ccncc1)[C@@H](C)CO2 | 0 | 98* | 1 | 61 | -26 | 6 | 11
C/C=C/c1ccc([C@H]2[C@@H](C#N)N(S(=O)(=O)c3cccc(F)c3)[C@H]2CO)cc1 | · | 95 | 0 | · | · | · | ·
CN1c2ccc(-c3ccccc3)cc2[C@@H]2[C@@H](CCN2C(=O)Cc2ccccn2)[C@@H]1CO | · | 99* | 1 | 105* | 58 | -8 | -6
Cc1ccc(S(=O)(=O)Nc2ccc3c(c2)CC(=O)N([C@H](C)CO)C[C@@H](C)[C@@H](CN(C)Cc2ccc4c(c2)OCO4)O3)cc1 | 1 | 86 | -3 | · | · | · | ·
C[C@@H]1CN([C@H](C)CO)S(=O)(=O)c2ccc(C#CCN(C)C)cc2O[C@@H]1CN(C)S(=O)(=O)c1cccc(F)c1 | 0 | · | 2 | · | · | · | ·
CCCC(=O)Nc1ccc2c(c1)OC[C@H](C)N(C(=O)CN(C)C)C[C@H](C)[C@H](OC)CN(C)C2=O | 0 | 30 | 1 | · | · | · | ·
O=C(C[C@H]1C[C@@H]2c3cc(NC(=O)Nc4ccc(C(F)(F)F)cc4)ccc3O[C@@H]2[C@@H](CO)O1)NCc1cc(F)ccc1F | 0 | 156* | 12 | 81 | 11 | 9 | -4
C[C@@H]1CN([C@@H](C)CO)C(=O)c2cc(NC(=O)Nc3cccc4ccccc34)ccc2O[C@@H](C)CCCCO[C@H]1CN(C)Cc1ccncc1 | -3 | 55 | -2 | · | · | · | ·
C[C@@H]1CCCCO[C@@H](CN(C)Cc2ccc(C(F)(F)F)cc2)[C@@H](C)CN([C@@H](C)CO)C(=O)c2cc(NC(=O)Nc3ccc(C(F)(F)F)cc3)ccc2O1 | · | 87 | 11 | · | · | · | ·
Cc1ccccc1S(=O)(=O)N[C@H]1CC[C@@H](CCn2cc(-c3ccccc3)nn2)O[C@H]1CO | -1 | 36 | -1 | · | · | · | ·
C[C@@H]1CCCCO[C@@H](CN(C)Cc2ccccc2)[C@H](C)CN([C@@H](C)CO)C(=O)c2cc(NC(=O)Nc3cccc4ccccc34)ccc2O1 | -12 | 107* | -2 | 103* | 104* | 6 | 106*
C[C@@H]1CCCCO[C@H](CN(C)S(=O)(=O)c2cccs2)[C@@H](C)CN([C@H](C)CO)C(=O)c2cc(NC(=O)NC3CCCCC3)ccc2O1 | · | 28 | 1 | · | · | · | ·
C[C@H](CO)N1C[C@H](C)[C@@H](CN(C)S(=O)(=O)c2ccc(F)cc2)OCCCC[C@H](C)Oc2ccc(NS(=O)(=O)c3ccc(F)cc3)cc2C1=O | 0 | 98* | 0 | 96* | 40 | 66* | 59*
COc1cccc(-c2ccc([C@H]3[C@@H](CO)N4CCCCN(CC5CCOCC5)C[C@H]34)cc2)c1 | · | 107* | · | 107* | 70 | 8 | 97*
COc1ccc(NC(=O)Nc2ccc3c(c2)C(=O)N([C@@H](C)CO)C[C@@H](C)[C@@H](CN(C)S(=O)(=O)c2ccc(OC)cc2)OCCCC[C@@H](C)O3)cc1 | · | 84 | 0 | · | · | · | ·
O=C(Nc1ccc(C(F)(F)F)cc1)N1C[C@@H]2N[C@H](C1)C2c1ccc(/C=C/c2ccccc2)cc1 (some centres undefined) | · | · | -3 | · | · | · | ·
